According to ChEMBL document CHEMBL1255285, “Spontaneous deletion of the methicillin resistance determinant, mecA, partially compensates for the fitness cost associated with high-level vancomycin resistance in Staphylococcus aureus” (2008):
Converted amounts (≈) assume the structure as drawn.

Key:
Type in all cases: functional
Staphylococcus aureus [1] = assay: Antimicrobial activity against oxacillin sensitive and tetracycline resistant Staphylococcus aureus isolate 450MHomodeltamecA with mecA::tetM genotype by broth microdilution method
Method in brief: (§1)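 Broth microdilution MIC in cation-adjusted Mueller-Hinton broth per CLSI (formerly NCCLS) guidelines. Strains were routinely grown in brain heart infusion broth or agar at 37°C with shaking at 220 rpm. Vancomycin-passaged derivatives were raised by serial broth passage through 0.5 to 32 µg/ml vancomycin, then maintained on BHI agar with 32 µg/ml vancomycin.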

Staphylococcus aureus [2] = assay: Antimicrobial activity against homotypic oxacillin resistant and vancomycin resistant Staphylococcus aureus isolate 5827V32 by broth microdilution method; method in brief: as §1
Staphylococcus aureus [3] = assay: Antimicrobial activity against oxacillin sensitive and vancomycin resistant Staphylococcus aureus isolate VP32 by broth microdilution method; method in brief: as §1
Staphylococcus aureus [4] = assay: Antimicrobial activity against heterotypic oxacillin resistant and vancomycin intermediate resistant Staphylococcus aureus isolate 5836 by broth microdilution method; method in brief: as §1
Staphylococcus aureus [5] = assay: Antimicrobial activity against homotypic oxacillin resistant and vancomycin intermediate resistant Staphylococcus aureus isolate 5827 by broth microdilution method; method in brief: as §1
Staphylococcus aureus [6] = assay: Antimicrobial activity against homotypic oxacillin resistant and vancomycin sensitive Staphylococcus aureus isolate 3130 by broth microdilution method; method in brief: as §1
Staphylococcus aureus [7] = assay: Antimicrobial activity against homotypic oxacillin resistant and vancomycin resistant Staphylococcus aureus isolate 5836V32 by broth microdilution method; method in brief: as §1
Staphylococcus aureus [8] = assay: Antimicrobial activity against oxacillin sensitive Staphylococcus aureus isolate 450MHomoex with SCCmec excised genotype by broth microdilution method; method in brief: as §1
Staphylococcus aureus [9] = assay: Antimicrobial activity against oxacillin sensitive and vancomycin resistant Staphylococcus aureus isolate 3130VR by broth microdilution method; method in brief: as §1
Staphylococcus aureus [10] = assay: Antimicrobial activity against oxacillin sensitive and tetracycline and vancomycin resistant Staphylococcus aureus isolate 3130V32deltamecA with mecA::tetM genotype by broth microdilution method; method in brief: as §1
Staphylococcus aureus [11] = assay: Antimicrobial activity against homotypic oxacillin resistant Staphylococcus aureus isolate 450MHomo by broth microdilution method; method in brief: as §1
Staphylococcus aureus [12] = assay: Antimicrobial activity against homotypic oxacillin resistant and vancomycin resistant Staphylococcus aureus isolate 3130V32 by broth microdilution method; method in brief: as §1
Staphylococcus aureus [13] = assay: Antimicrobial activity against oxacillin sensitive and vancomycin resistant Staphylococcus aureus isolate 5836VR by broth microdilution method
Method in brief: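 MIC by broth microdilution in cation-adjusted Mueller-Hinton broth, following CLSI (formerly NCCLS) guidelines. The isolate came from an MRSA parent passaged in broth through stepwise vancomycin (0.5 to 32 µg/ml). It was then kept on BHI agar with 32 µg/ml vancomycin and selected as unable to grow on 6 µg/ml oxacillin. Routine growth was in BHI at 37°C.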

SMILES	MIC (Staphylococcus aureus [1])	MIC (Staphylococcus aureus [2])	MIC (Staphylococcus aureus [3])	MIC (Staphylococcus aureus [4])	MIC (Staphylococcus aureus [5])	MIC (Staphylococcus aureus [6])	MIC (Staphylococcus aureus [7])	MIC (Staphylococcus aureus [8])	MIC (Staphylococcus aureus [9])	MIC (Staphylococcus aureus [10])	MIC (Staphylococcus aureus [11])	MIC (Staphylococcus aureus [12])	MIC (Staphylococcus aureus [13])
Cc1onc(-c2ccccc2)c1C(=O)N[C@@H]1C(=O)N2[C@@H]1SC(C)(C)[C@@H]2C(=O)O [OXACILLIN]	0.5 µg/mL (≈ 1.25 µM)	> 8 µg/mL	0.5 µg/mL (≈ 1.25 µM)	> 8 µg/mL	> 8 µg/mL	> 8 µg/mL	> 8 µg/mL	0.5 µg/mL (≈ 1.25 µM)	0.5 µg/mL (≈ 1.25 µM)	0.5 µg/mL (≈ 1.25 µM)	> 8 µg/mL	> 8 µg/mL	0.25 µg/mL (≈ 0.623 µM)
CN[C@H](CC(C)C)C(=O)N[C@H]1C(=O)N[C@@H](CC(N)=O)C(=O)N[C@H]2C(=O)N[C@H]3C(=O)N[C@H](C(=O)N[C@H](C(=O)O)c4cc(O)cc(O)c4-c4cc3ccc4O)[C@H](O)c3ccc(c(Cl)c3)Oc3cc2cc(c3O[C@@H]2O[C@H](CO)[C@@H](O)[C@H](O)[C@H]2O[C@H]2C[C@](C)(N)[C@H](O)[C@H](C)O2)Oc2ccc(cc2Cl)[C@H]1O [VANCOMYCIN]		32 µg/mL (≈ 22.1 µM)	32 µg/mL (≈ 22.1 µM)	8 µg/mL (≈ 5.52 µM)			32 µg/mL (≈ 22.1 µM)		32 µg/mL (≈ 22.1 µM)	32 µg/mL (≈ 22.1 µM)		32 µg/mL (≈ 22.1 µM)	32 µg/mL (≈ 22.1 µM)
